The nature of data set [1]: Cytotoxicity against HEK293 cells assessed as cell viability at 50 uM after 24 hrs by Alamar Blue assay relative to control. The data set is classed as cell-based. The note with it: human, read-out: Activity. The method, boiled down: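 AlamarBlue added after 24 h, incubated a further 21 h; resorufin fluorescence ex 560/em 590 nm. Triplicates; viability relative to untreated cells; daunorubicin positive control.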

For data set [2], the system named is Schistosoma mansoni. Kind of data set: Antiparasitic activity against schistosomula stage of Schistosoma mansoni assessed as parasite viability at 10 uM after 48 hrs by Alamar Blue assay relative to control. Format: functional. The procedure, abridged:
(§1)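 Mechanically transformed S. mansoni schistosomula, 100 per well, in Medium 199 with 10% FCS, penicillin, streptomycin and rifampicin, held 3 h at 37°C/5% CO2 before use. […] Resazurin added at 48 h; fluorescence (ex 530/em 590 nm) read 24 h later, corrected for drug-medium background. Ethanol-killed larvae as dead control. Triplicate wells, two biological replicates.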

Data set [3] has as its target T1, Histone deacetylase 8 (Homo sapiens, UniProt Q9BY41).
T1 sequence (Q9BY41 whole entry): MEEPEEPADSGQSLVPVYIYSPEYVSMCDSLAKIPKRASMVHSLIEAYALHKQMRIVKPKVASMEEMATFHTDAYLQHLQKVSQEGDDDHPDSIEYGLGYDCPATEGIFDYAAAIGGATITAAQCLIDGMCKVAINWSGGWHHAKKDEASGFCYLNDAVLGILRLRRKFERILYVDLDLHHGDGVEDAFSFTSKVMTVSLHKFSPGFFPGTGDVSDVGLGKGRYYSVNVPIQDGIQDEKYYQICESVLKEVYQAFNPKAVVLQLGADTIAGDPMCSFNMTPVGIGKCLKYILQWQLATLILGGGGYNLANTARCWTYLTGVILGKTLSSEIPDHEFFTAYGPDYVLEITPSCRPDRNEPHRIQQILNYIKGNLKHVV
Kind of data set: Inhibition of recombinant human HDAC8 using Fluor de Lys as substrate preincubated for 90 mins followed by BML-KI176 addition measured after 45 mins by fluorescence assay. The note with it: read-out: IC50.

The target in data set [4] is T2, Histone deacetylase 8 (Schistosoma mansoni, UniProt A5H660).
T2 sequence (A5H660 whole entry): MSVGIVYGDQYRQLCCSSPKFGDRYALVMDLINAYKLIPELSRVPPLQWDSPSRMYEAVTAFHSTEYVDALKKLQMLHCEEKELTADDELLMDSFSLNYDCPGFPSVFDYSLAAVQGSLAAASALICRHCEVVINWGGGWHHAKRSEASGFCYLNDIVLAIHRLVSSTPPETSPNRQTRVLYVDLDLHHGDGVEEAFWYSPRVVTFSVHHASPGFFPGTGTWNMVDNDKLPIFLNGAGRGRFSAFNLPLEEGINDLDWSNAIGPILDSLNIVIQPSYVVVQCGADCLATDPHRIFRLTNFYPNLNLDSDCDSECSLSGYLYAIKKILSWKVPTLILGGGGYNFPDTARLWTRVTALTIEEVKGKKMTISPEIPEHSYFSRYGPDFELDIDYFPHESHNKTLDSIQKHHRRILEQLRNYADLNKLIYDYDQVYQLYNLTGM
As to the kind of experiment: Inhibition of recombinant Schistosoma mansoni HDAC8 expressed in Escherichia coli using Fluor de Lys as substrate preincubated for 90 mins followed by BML-KI176 addition measured after 45 mins by fluorescence assay. The note with it: read-out: IC50. The procedure, abridged: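 smHDAC8 produced in E. coli. Fluor de Lys kit: compound, Fluor de Lys-HDAC8 substrate (50 µM) and enzyme incubated 90 min at 37°C, then Developer II for 45 min at 30°C. Reaction stopped with trichostatin A (2 µM). Fluorescence read at ex 390/em 460 nm. IC50 given as mean ± S.E.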

The target in data set [5] is T3, Histone deacetylase 1 (Homo sapiens, UniProt Q13547). Kind of data set: Inhibition of recombinant human HDAC1 using Cbz-(Ac)Lys-AMC as substrate at 10 uM preincubated for 90 mins followed by trypsin addition measured after 20 mins by fluorescence assay relative to control.
Data set [6] has as its target T3, Histone deacetylase 1. Kind of data set: Inhibition of recombinant human HDAC1 using Cbz-(Ac)Lys-AMC as substrate preincubated for 90 mins followed by trypsin addition measured after 20 mins by fluorescence assay. The note with it: read-out: IC50.
Data set [7] deals with T4, Protein deacetylase HDAC6 (Homo sapiens, UniProt Q9UBN7).
T4 sequence (Q9UBN7 whole entry): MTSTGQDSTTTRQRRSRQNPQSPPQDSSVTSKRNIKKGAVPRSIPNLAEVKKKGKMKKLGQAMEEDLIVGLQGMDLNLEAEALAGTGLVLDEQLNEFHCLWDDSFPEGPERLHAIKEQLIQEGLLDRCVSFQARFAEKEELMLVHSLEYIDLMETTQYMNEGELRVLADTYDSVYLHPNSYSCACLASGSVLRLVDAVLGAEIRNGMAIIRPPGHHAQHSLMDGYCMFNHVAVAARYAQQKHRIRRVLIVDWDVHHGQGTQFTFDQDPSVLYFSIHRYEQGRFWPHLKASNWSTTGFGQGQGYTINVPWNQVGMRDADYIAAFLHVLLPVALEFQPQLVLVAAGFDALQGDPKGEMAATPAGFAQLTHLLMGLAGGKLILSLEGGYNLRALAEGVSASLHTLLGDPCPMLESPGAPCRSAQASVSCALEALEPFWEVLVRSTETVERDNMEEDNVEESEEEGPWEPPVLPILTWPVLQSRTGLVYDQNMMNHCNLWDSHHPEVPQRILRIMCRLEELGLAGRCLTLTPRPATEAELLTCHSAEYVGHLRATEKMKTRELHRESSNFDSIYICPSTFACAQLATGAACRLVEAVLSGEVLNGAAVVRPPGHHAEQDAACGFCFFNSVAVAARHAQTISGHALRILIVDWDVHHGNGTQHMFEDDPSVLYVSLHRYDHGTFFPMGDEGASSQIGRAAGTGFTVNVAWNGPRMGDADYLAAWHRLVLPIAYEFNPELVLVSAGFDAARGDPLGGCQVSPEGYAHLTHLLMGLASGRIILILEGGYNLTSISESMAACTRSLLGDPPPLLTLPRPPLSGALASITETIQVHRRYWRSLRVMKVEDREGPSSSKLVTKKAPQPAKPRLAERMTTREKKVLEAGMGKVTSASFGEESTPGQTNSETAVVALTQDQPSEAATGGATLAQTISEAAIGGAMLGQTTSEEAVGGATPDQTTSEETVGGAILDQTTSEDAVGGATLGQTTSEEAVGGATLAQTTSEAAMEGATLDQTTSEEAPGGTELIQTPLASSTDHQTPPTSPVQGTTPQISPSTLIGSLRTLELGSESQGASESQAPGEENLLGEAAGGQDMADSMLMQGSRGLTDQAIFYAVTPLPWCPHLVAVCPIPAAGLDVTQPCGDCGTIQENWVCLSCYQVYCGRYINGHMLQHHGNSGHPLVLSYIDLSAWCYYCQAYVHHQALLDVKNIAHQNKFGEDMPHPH
As to the kind of experiment: Inhibition of recombinant human HDAC6 using Cbz-(Ac)Lys-AMC as substrate preincubated for 90 mins followed by trypsin addition measured after 20 mins by fluorescence assay. The note with it: read-out: IC50.

Data set [8] relates to Schistosoma mansoni. As to the kind of experiment: Antiparasitic activity against schistosomula stage of Schistosoma mansoni assessed as parasite viability at 20 uM after 48 hrs by Alamar Blue assay relative to control. Format: functional. The procedure, abridged:
as §1
A general note: Alamar Blue is a resazurin reagent that responds to reducing activity.

T3 sequence (Q13547 whole entry): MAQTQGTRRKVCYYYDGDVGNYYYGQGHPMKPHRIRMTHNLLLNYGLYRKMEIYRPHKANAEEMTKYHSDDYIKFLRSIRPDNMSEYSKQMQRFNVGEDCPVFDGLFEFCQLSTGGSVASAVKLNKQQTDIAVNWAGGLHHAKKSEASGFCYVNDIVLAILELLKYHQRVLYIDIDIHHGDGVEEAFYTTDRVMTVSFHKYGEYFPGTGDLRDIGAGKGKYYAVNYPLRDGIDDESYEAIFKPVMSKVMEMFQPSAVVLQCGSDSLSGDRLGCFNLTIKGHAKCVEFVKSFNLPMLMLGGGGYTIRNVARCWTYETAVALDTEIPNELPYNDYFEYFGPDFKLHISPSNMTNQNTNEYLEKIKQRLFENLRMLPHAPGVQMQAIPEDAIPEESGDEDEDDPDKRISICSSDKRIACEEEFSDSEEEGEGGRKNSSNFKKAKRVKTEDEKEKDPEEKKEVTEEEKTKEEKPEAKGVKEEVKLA

In the case of `CN(C)c1cccc(C(=O)NO)c1`, the viability at 24 h, 50 µM in data set [1] worked out at 92.7%. Besides, in data set [2], the Activity came out at 92.6%. Besides, the 50% inhibitory concentration (IC50) in data set [3] was determined as 70.2 nM; in data set [4], 1580 nM. Also, in data set [5], the inhibition came out at 37.4%.

As for `COc1ccc(C(=O)NO)cc1NC(=O)Cc1ccccc1`, the viability at 24 h, 50 µM in data set [1] stood at 88.7%. In addition, the Activity in data set [2] is on record as 83.3%; in data set [8] it was 82.8%. For the same molecule, the IC50 is 28900 nM in data set [6], 5100 nM in data set [7], 512 nM in data set [3] and 183 nM in data set [4].

`COc1ccc(C(=O)NO)cc1NC(=O)c1ccccc1Cl`: in data set [1], the viability at 24 h, 50 µM is 96.9%. Moreover, the Activity in data set [2] is recorded as 89.5%; in data set [8] it was 66.5%. Moreover, the IC50 in data set [6] is 9600 nM; in data set [7] it was 3100 nM; in data set [3], 211 nM; in data set [4] it was 699 nM.

Turning to `O=C(NO)c1cccc(N(Cc2ccccc2)Cc2ccccc2)c1`, in data set [1], the viability at 24 h, 50 µM worked out at 7.7%. The Activity in data set [2] worked out at 77.9%; in data set [8] it was 74.6%. For the same molecule, the IC50 in data set [6] came to 42300 nM; in data set [7] it was 8600 nM; in data set [3] it was 2190 nM; in data set [4], 9290 nM.

Regarding `O=C(NO)c1ccc(C(F)(F)F)c(NC(=O)c2ccccc2)c1`, the viability at 24 h, 50 µM in data set [1] worked out at 96%. Moreover, the Activity in data set [2] was determined as 99.9%; in data set [8], 77.4%. The IC50 in data set [6] amounted to 2400 nM; in data set [7], 140 nM; in data set [3] it was 342 nM; in data set [4] it was 140 nM.

Regarding `O=C(NO)c1ccc(Cl)c(NC(=O)c2ccc(Cl)cc2)c1`, the viability at 24 h, 50 µM in data set [1] is 81.6%. In addition, the Activity in data set [2] stood at 71.8%; in data set [8], 49.3%. In addition, the IC50 in data set [6] was 3800 nM; in data set [7], 90 nM; in data set [3], 292 nM; in data set [4], 235 nM.

In the case of `O=C(NO)c1ccc(Cl)c(NC(=O)c2cccc(Oc3ccccc3)c2)c1`, in data set [1], the viability at 24 h, 50 µM came to 62%. Besides, the Activity in data set [2] is given as 62.9%; in data set [8], 55%. Moreover, the IC50 in data set [6] was 6400 nM; in data set [7] it was 300 nM; in data set [3] it was 449 nM; in data set [4], 396 nM.

Take `O=C(NO)c1ccc(Cl)c(NC(=O)c2ccc(Cl)cc2Cl)c1`: in data set [1], the viability at 24 h, 50 µM was determined as 70.4%. Further, the Activity in data set [2] was 72.5%; in data set [8] it was 59.3%. For the same molecule, the IC50 in data set [6] is 31600 nM; in data set [7], 800 nM; in data set [3] it was 1180 nM; in data set [4], 191 nM.

`COc1ccc(C(=O)Nc2cc(C(=O)NO)ccc2OC)cc1`: in data set [1], the viability at 24 h, 50 µM came out at 61.9%. In addition, the Activity is given as 74.6% in data set [2] and 64.6% in data set [8]. Besides, the IC50 in data set [6] was found to be 2600 nM; in data set [7], 400 nM; in data set [3] it was 77.1 nM; in data set [4], 106 nM.

What is called IC50 is the point on the concentration scale where inhibition reaches its midpoint. By inhibition is commonly meant the relative decrease from the control value, in per cent.

Values taken from ChEMBL document CHEMBL3797085, “Structure-Based Design and Synthesis of Novel Inhibitors Targeting HDAC8 from Schistosoma mansoni for the Treatment of Schistosomiasis” (J Med Chem, 2016).
